We go through six compounds from BindingDB's records for doi:10.1016/j.bmc.2013.06.068 (University of Maryland, 2013).

The structures appear in SMILES notation.

For experiment [1], the target named is Delta-type opioid receptor (Homo sapiens, UniProt P41143). As to the kind of experiment: Displacement of [3H]DPDPE from human delta opioid receptor expressed in CHO cells after 120 mins by liquid scintillation counting. The procedure, abridged:
(§1)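 Membranes from CHO cells stably expressing human μ, δ or κ opioid receptor. Radioligands: μ 1.3 nM [3H]DAMGO, δ 1.2 nM [3H]DPDPE, κ 1.7 nM [3H]U69,593; nonspecific with 1 μM of the matching unlabelled ligand.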
Background: In a radioligand displacement assay an active substance lowers the binding of a labelled ligand.

Experiment [2] has as its target Mu-type opioid receptor (Homo sapiens, UniProt P35372). As to the kind of experiment: Displacement of [3H]DAMGO from human mu opioid receptor expressed in CHO cells after 120 mins by liquid scintillation counting. In outline:
as §1

For experiment [3], the target named is Sigma non-opioid intracellular receptor 1 (Rattus norvegicus, UniProt Q9R0C9). Kind of experiment: Displacement of [3H](+)-pentazocine from sigma 1 receptor in rat brain homogenates after 120 mins by liquid scintillation counting. The procedure, abridged:
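σ1 sites labelled with 5 nM [3H](+)-pentazocine in rat brain homogenate; nonspecific binding defined with 10 μM haloperidol. Up to 12 competitor concentrations, incubated 120 min at 25 °C. Terminated by vacuum filtration onto PEI-soaked GF/B filters, bound radioactivity counted by liquid scintillation. Ki obtained by Cheng–Prusoff.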

Experiment [4] addresses Kappa-type opioid receptor (Homo sapiens, UniProt P41145). As to the kind of experiment: Displacement of [3H]U69,593 from human kappa opioid receptor expressed in CHO cells after 120 mins by liquid scintillation counting. The procedure, abridged: as §1

Sequence of Mu-type opioid receptor (P35372 whole entry): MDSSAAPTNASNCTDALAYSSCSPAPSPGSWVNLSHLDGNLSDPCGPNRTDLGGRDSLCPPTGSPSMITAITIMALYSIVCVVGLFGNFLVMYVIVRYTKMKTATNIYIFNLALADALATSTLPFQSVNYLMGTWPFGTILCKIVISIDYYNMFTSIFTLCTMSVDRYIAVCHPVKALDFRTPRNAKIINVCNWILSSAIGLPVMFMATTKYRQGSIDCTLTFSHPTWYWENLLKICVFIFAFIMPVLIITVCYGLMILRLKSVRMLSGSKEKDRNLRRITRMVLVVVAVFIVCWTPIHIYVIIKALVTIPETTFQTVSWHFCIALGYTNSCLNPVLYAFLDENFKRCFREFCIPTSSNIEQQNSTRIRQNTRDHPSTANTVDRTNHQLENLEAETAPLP
Sequence of Kappa-type opioid receptor (P41145 whole entry): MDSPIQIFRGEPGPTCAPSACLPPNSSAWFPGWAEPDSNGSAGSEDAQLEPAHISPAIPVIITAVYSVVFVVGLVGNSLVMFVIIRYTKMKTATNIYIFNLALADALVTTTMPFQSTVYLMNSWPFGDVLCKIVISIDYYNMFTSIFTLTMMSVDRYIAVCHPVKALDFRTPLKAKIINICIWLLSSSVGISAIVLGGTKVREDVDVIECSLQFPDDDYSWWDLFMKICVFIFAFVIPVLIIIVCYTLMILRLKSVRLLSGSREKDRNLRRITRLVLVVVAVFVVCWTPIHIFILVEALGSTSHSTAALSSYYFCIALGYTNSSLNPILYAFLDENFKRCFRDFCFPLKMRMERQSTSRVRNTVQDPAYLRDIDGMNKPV
Sequence of Sigma non-opioid intracellular receptor 1 (Q9R0C9 whole entry): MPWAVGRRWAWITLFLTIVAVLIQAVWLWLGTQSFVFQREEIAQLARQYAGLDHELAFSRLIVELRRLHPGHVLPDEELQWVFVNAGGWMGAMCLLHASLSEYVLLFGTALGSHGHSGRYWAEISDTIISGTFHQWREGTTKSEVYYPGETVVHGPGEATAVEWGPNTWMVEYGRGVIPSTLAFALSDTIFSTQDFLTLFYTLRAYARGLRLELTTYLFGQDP
Sequence of Delta-type opioid receptor (P41143 whole entry): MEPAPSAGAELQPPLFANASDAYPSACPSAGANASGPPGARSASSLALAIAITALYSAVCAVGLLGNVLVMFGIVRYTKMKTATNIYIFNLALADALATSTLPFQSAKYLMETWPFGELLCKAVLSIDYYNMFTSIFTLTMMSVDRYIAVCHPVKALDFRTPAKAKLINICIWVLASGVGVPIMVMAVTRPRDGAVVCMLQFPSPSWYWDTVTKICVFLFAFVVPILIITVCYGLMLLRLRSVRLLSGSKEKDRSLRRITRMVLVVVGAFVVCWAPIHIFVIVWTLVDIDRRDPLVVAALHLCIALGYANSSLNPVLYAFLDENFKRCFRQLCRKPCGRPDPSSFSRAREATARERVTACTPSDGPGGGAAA

A word on the Ki: it is a measure of affinity in units of concentration, obtained from inhibition or displacement. Read a low Ki as higher affinity. As for `CN(CCCc1ccccc1)[C@H]1CCCC[C@@H]1OCCCc1ccccc1`, the Ki in experiment [1] came to 6200 nM; in experiment [2], 3100 nM; in experiment [3] it was 790 nM; in experiment [4], 2200 nM.

For `CN(C)[C@H]1CCCC[C@@H]1OCCCc1ccccc1`, the Ki is more than 10000 nM in experiment [1], 2300 nM in experiment [2], 59 nM in experiment [3] and more than 10000 nM in experiment [4].

On to `CN(C)[C@H]1CCCC[C@@H]1OC/C=C/c1ccccc1`, for which the Ki in experiment [1] was more than 10000 nM; in experiment [2], 4200 nM; in experiment [3], 4.6 nM; in experiment [4] it was more than 10000 nM.

With `CN(CCc1ccccc1)[C@H]1CCCC[C@@H]1O`, the inhibitory constant (Ki) in experiment [1] is more than 10000 nM; in experiment [2] it was more than 10000 nM; in experiment [3] it was 120 nM; in experiment [4], more than 10000 nM.

Consider `CN(CCCc1ccccc1)[C@H]1CCCC[C@@H]1O`, for which the values for the inhibition constant Ki in experiment [1], in experiment [3] and in experiment [4] were more than 10000 nM, 19 nM and more than 10000 nM, respectively.

Take `CN(CCc1ccccc1)[C@H]1CCCC[C@@H]1OCCCc1ccccc1`: the Ki in experiment [1] was more than 10000 nM; in experiment [2], 1600 nM; in experiment [3], 84 nM.
